The source of these data is ChEMBL document CHEMBL3421621, “SAR Studies of Diphenyl Cationic Trypanocides: Superior Activity of Phosphonium over Ammonium Salts” (ACS Med Chem Lett, 2015).

As usually defined, the EC50 is the concentration needed to bring the measured effect to its halfway point. One may read the CC50 as the concentration that lowers cell viability or growth by half. Low readings indicate harm at low concentration, high ones better tolerance by the cells.

Series [1] has as its system Trypanosoma brucei brucei. The experiment in a line: Resistance factor, ratio of EC50 for Trypanosoma brucei brucei B48 to EC50 for wild type Trypanosoma brucei brucei s427 trypomastigotes. Type of series: functional. The gist of the method: (§1)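 AlamarBlue-based viability assay run in parallel on wild-type T. b. brucei s427 trypomastigotes and two resistant strains. TbAT1-KO lacks a functional P2 transporter and is diminazene-resistant. B48 is derived from TbAT1-KO and also lacks a functional high-affinity pentamidine transporter (HAPT). EC50 values are means of three experiments ± SEM. Each resistant-strain EC50 is divided by the wild-type EC50.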

In series [2] the test system is Trypanosoma brucei brucei. The experiment in a line: Antitrypanosomal activity against AT1 knock out Trypanosoma brucei brucei assessed as cell viability after 48 hrs by alamar blue assay. It counts as functional, organism-based. The gist of the method:
(§2)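 Alamar blue viability assay run in parallel on T. b. brucei s427 wild type trypomastigotes, the TbAT1-KO strain (no functional P2 transporter) and the B48 strain (derived from TbAT1-KO, nonfunctional HAPT). EC50 values are the mean of three experiments ± SEM. Resistance factor is the EC50 against each resistant strain relative to wild type.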
Background: Resazurin is reduced to fluorescent resorufin, in cell work by metabolically active cells.

The subject of series [3] is Trypanosoma brucei brucei. The experiment in a line: Antitrypanosomal activity against Trypanosoma brucei brucei B48 with nonfunctional high affinity pentamidine transporter assessed as cell viability after 48 hrs by alamar blue assay. As to conditions: B48, 48 h. It counts as functional, organism-based. The procedure, abridged: as §2
The test system of series [4] is Trypanosoma brucei brucei. Briefly: Antitrypanosomal activity against wild type Trypanosoma brucei brucei s427 trypomastigotes assessed as cell viability after 48 hrs by alamar blue assay. Type of series: functional, organism-based. As to conditions: s427, 48 h. The procedure, abridged: as §2
The nature of series [5]: Cytotoxicity against HEK293 cells after 16 hrs by alamar blue assay. Type of series: cell-based. Conditions: human.
Series [6] concerns Trypanosoma brucei brucei. Briefly: Resistance factor, ratio of EC50 for AT1 knock out Trypanosoma brucei brucei to EC50 for wild type Trypanosoma brucei brucei s427 trypomastigotes. Type of series: functional. The procedure, abridged:
as §1

A short description of series [7]: Selectivity index, ratio of CC50 for HEK293 cells to EC50 for wild type Trypanosoma brucei brucei s427 trypomastigotes. As to conditions: human; read-out: Ratio CC50/EC50. Type of series: toxicity, cell-based. The procedure, abridged:
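Selectivity index = CC50 for HEK cells divided by EC50 against T. b. brucei s427 wild type.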

For `[Br-].[Br-].c1cc[n+](Cc2ccc(Oc3ccc(C[n+]4ccccc4)cc3)cc2)cc1`, the “Ratio EC50” value in series [1] turned out to be 0.8. The EC50 is > 100 µM in series [2], 72 µM in series [3] and 85 µM in series [4].

Turning to `CCCC[N+](CCCC)(CCCC)Cc1ccc(C(=O)c2ccccc2)cc1.[Br-]`, in series [5], the CC50 at 16 h is > 300 µM. In addition, the “Ratio EC50” value in series [1] was 1; in series [6], 0.9. Besides, the EC50 in series [2] came out at 4.1 µM; in series [3], 4.5 µM; in series [4] it was 4.6 µM. Also, in series [7], the selectivity ratio was > 65.

For the compound `CC[N+](CC)(CC)Cc1ccc(Oc2ccc(C[N+](CC)(CC)CC)cc2)cc1`, the EC50 in series [2], in series [3] and in series [4] was > 100 µM in each case.

As to `O=C(c1ccccc1)c1ccc(C[n+]2ccccc2)cc1`, the EC50 in series [2], in series [3] and in series [4] was > 100 µM each time.

`O=C(c1ccccc1)c1ccc(C[n+]2cccc3ccccc32)cc1`: the EC50 was 68.5 µM in series [2], 81.5 µM in series [3] and > 100 µM in series [4].

With `O=C(c1ccc(C[n+]2cccc3ccccc32)cc1)c1ccc(C[n+]2cccc3ccccc32)cc1.[Br-].[Br-]`, in series [5], the CC50 at 16 h is > 300 µM. The “Ratio EC50” value in series [1] is 0.7; in series [6], 0.8. Besides, the EC50 in series [2] was determined as 35.2 µM; in series [3], 30.9 µM; in series [4] it was 45.4 µM. In series [7], the selectivity ratio is > 6.

As to `CCCCCC[N+](CCCCCC)(CCCCCC)Cc1ccc(Oc2ccc(C[N+](CCCCCC)(CCCCCC)CCCCCC)cc2)cc1.[Br-].[Br-]`, the 50% cytotoxic concentration (CC50) at 16 h in series [5] worked out at 21.8 µM. Also, the entries for the “Ratio EC50” value in series [1] and in series [6] were 0.6 and 0.8, respectively. For the same compound, the EC50 in series [2] worked out at 0.08 µM; in series [3], 0.065 µM; in series [4] it was 0.102 µM. Moreover, the selectivity ratio in series [7] amounted to 213.

Turning to `N=C(N)c1ccc(/N=N/Nc2ccc(C(=N)N)cc2)cc1` [DIMINAZENE], the “Ratio EC50” value worked out at 3.1 in series [1] and 2.3 in series [6]. In addition, the EC50 came to 0.738 µM in series [2] and 0.323 µM in series [4].

For the compound `CCCCCC[N+](CCCCCC)(CCCCCC)Cc1ccc(C(=O)c2ccccc2)cc1.[Br-]`, the midpoint of cytotoxicity in series [5], the CC50 at 16 h, lay at 15.4 µM. In addition, the “Ratio EC50” value in series [1] is 0.6; in series [6], 0.8. Further, the 50% effective concentration (EC50) worked out at 0.018 µM in series [2], 0.014 µM in series [3] and 0.023 µM in series [4]. Moreover, in series [7], the selectivity ratio came out at 668.

For `CCCC[N+](CCCC)(CCCC)Cc1ccc(C(=O)c2ccc(C[N+](CCCC)(CCCC)CCCC)cc2)cc1.[Br-].[Br-]`, the half-maximal cytotoxic concentration (CC50) at 16 h in series [5] is > 300 µM. In addition, the figures for the “Ratio EC50” value in series [1] and in series [6] were 1.2 and 1.4, respectively. Besides, the EC50 in series [2] is 16.7 µM; in series [3], 14.1 µM; in series [4] it was 11.5 µM. Further, the selectivity ratio in series [7] was > 26.

Turning to `CC[N+](CC)(CC)Cc1ccc(C(=O)c2ccc(C[N+](CC)(CC)CC)cc2)cc1`, the EC50 in series [2], in series [3] and in series [4] was > 100 µM in each case.

With `N=C(N)c1ccc(OCCCCCOc2ccc(C(=N)N)cc2)cc1` [PENTAMIDINE], the “Ratio EC50” value worked out at 32.9 in series [1] and 0.6 in series [6]. Also, the values for the EC50 in series [2], in series [3] and in series [4] were 0.006 µM, 0.329 µM and 0.01 µM, respectively.

`Cl.O=C(c1ccccc1)c1ccc(CN(Cc2ccccc2)Cc2ccccc2)cc1`: the CC50 at 16 h in series [5] is > 300 µM. Besides, the “Ratio EC50” value in series [1] is given as 0.7; in series [6], 0.9. The values for the EC50 in series [2], in series [3] and in series [4] were 10 µM, 8.3 µM and 11 µM, respectively. Moreover, the selectivity ratio in series [7] is > 27.

On to `O=C(c1ccc(C[n+]2ccccc2)cc1)c1ccc(C[n+]2ccccc2)cc1`, for which the EC50 in series [2], in series [3] and in series [4] was > 100 µM in each case.

As to `CCCC[N+](CCCC)(CCCC)Cc1ccc(Oc2ccc(C[N+](CCCC)(CCCC)CCCC)cc2)cc1.[Br-].[Br-]`, the CC50 at 16 h in series [5] is > 300 µM. Further, the “Ratio EC50” value came out at 1.1 in series [1] and 1.4 in series [6]. Besides, the concentration for a half-maximal effect (EC50) in series [2] turned out to be 3.98 µM; in series [3], 3 µM; in series [4] it was 2.8 µM. Further, the selectivity ratio in series [7] is > 100.

For `[Br-].[Br-].c1ccc2c(c1)ccc[n+]2Cc1ccc(Oc2ccc(C[n+]3cccc4ccccc43)cc2)cc1`, the cytotoxic concentration (CC50) at 16 h in series [5] is > 300 µM. Also, the “Ratio EC50” value in series [1] and in series [6] was 0.9 each time. The EC50 is 10.2 µM in series [2], 9.7 µM in series [3] and 11 µM in series [4]. In series [7], the selectivity ratio is > 27.
